Test results taken from paper PMC5956897 (Journal of inorganic biochemistry, 2018).

How the values were obtained:
MDA-MB-231 cells [1] = experiment: Intracellular ROS detection with DCFH2-DA by flow cytometry; type: cell-based
Summary of the method: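 Cells were seeded at 2.0 × 10⁵ per well and incubated overnight. They were treated for 2 h with test compound (50 μM) in phenol-red-free EMEM with 0.1% DMSO; the H₂O₂ control in PBS ran for 10 min. After PBS washes, cells took up DCFH₂-DA (30 μM) in warm PBS. They were detached with trypsin/EDTA, held on ice, and read by flow cytometry (488 nm excitation, 530/30 nm) within 1 h. n=3, mean ± SDM.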

MEL cells = experiment: Spectrophotometric hemoglobin quantitation in induced MEL cells; type: cell-based, murine
MDA-MB-231 cells [2] = experiment: Cell cycle analysis; type: cell-based; settings: MDA-MB-231, 10 μM, 12 h

Structure (SMILES)	DCF response compared to untreated control (MDA-MB-231 cells [1]; MDA-MB-231, positive control in PBS, 10 min)	effect on hemoglobin production (MEL cells; 0.5 μM or 5 μM, 72 h, without SA)	decrease in intracellular hemoglobin concentrations (MEL cells; 72 h, without SA, statistically significant)	change in intracellular Hb concentrations (MEL cells; with succinylacetone (SA, 1 mM), normalized data)	ROS/RNS levels (DCF fluorescence) compared to untreated control (MDA-MB-231 cells [1]; MDA-MB-231, 50 μM, 2 h)	G0/1 accumulation (cell cycle arrest) (MDA-MB-231 cells [2])
OO [H2O2, Hydrogen peroxide]	an order of magnitude higher than that of the untreated control	–	–	–	–	–
O=C(N/N=C/c1ccccc1O)c1ccncc1 [SIH, salicyl isonicotinoyl hydrazone]	–	did not have major effects on hemoglobin production	less than 20%	did not result in statistically significant changes	significant decrease of DCF fluorescence	arrest at the G1/S interface
